Assay type in all cases: cell-based
The target in data set [1] is T1, Aryl hydrocarbon receptor (Homo sapiens, UniProt P35869).
T1 sequence (P35869 whole entry): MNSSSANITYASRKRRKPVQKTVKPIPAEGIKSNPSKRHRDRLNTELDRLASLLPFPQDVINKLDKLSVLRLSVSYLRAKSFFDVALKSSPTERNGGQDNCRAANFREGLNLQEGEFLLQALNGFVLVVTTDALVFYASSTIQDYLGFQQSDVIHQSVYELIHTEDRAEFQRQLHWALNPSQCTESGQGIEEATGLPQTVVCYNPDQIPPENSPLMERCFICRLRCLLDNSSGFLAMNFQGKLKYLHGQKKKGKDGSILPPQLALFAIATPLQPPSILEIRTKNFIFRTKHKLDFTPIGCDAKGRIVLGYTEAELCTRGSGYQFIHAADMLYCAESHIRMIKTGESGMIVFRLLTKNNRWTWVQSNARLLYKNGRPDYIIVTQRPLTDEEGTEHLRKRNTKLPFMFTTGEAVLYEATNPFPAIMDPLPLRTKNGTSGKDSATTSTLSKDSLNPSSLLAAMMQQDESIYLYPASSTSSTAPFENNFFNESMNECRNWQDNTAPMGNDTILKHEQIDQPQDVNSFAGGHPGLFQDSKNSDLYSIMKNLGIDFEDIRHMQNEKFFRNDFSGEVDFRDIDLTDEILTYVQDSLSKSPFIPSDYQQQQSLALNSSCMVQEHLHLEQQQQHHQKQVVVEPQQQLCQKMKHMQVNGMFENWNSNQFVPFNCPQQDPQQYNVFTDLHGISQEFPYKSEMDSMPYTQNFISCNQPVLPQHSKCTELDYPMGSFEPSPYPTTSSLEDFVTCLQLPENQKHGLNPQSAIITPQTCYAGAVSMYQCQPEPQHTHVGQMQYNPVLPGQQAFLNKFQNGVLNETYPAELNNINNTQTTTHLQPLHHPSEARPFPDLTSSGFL
The data set is described as follows: Downregulation of AhR expression in human MCF7 cells at 10 uM after 6 hrs in presence of proteasome inhibitor MG132 by Western blot method relative to lamin B. As to conditions: mcf7, 6 h. Put shortly: (§1)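 MCF-7 cells kept in DMEM with 10% FBS, kanamycin and 10 μg/mL insulin, then exposed to compounds for 6 h. Lysates made in SDS buffer (0.1 M Tris-HCl pH 8.0, 10% glycerol, 1% SDS), boiled, BCA-normalized and run on SDS-PAGE. Blots probed with anti-ERα, AR, AhR or VDR and β-actin or lamin B. Chemiluminescence quantified as target/loading-protein ratio; means ± S.E., n=3.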
For orientation: In western blotting, separated proteins are transferred to a membrane and probed.

In data set [2] the target is T2, Androgen receptor (Homo sapiens) (UniProt P10275).
T2 sequence (whole entry): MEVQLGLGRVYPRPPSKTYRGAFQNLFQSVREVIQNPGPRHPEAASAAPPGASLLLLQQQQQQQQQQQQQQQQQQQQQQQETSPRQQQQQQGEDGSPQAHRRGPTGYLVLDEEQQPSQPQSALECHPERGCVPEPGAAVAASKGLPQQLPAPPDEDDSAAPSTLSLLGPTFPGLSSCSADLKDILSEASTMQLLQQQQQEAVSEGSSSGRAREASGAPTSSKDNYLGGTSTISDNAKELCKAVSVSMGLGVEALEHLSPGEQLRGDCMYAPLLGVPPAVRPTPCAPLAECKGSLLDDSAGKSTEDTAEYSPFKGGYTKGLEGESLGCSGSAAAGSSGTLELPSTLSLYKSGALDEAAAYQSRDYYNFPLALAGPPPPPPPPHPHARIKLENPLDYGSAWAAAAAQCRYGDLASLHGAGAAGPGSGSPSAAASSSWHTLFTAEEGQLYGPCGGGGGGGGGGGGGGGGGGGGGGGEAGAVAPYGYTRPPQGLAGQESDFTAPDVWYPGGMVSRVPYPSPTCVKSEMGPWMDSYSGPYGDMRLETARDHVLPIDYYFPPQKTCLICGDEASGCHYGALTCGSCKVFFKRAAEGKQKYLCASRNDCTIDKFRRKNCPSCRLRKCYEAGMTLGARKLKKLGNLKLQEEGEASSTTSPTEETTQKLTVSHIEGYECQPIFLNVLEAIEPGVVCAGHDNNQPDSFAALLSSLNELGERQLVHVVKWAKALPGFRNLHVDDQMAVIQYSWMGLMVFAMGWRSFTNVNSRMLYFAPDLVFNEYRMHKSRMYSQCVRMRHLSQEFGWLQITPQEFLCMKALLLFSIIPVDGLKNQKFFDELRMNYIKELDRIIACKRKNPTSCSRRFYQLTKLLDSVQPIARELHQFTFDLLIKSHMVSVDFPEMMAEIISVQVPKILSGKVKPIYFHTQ
The data set is described as follows: Downregulation of androgen receptor expression in human MCF7 cells at 10 uM after 6 hrs in presence of proteasome inhibitor MG132 by Western blot method relative to lamin B. In outline: as §1

In data set [3] the target is T2, Androgen receptor (Homo sapiens). Kind of data set: Downregulation of androgen receptor expression in human MCF7 cells at 1 uM after 6 hrs by Western blot method relative to lamin B. In outline: as §1
In data set [4] the target is T1, Aryl hydrocarbon receptor. Kind of data set: Downregulation of AhR expression in human MCF7 cells at 3 uM after 6 hrs in presence of proteasome inhibitor MG132 by Western blot method relative to lamin B. Particulars: mcf7, 6 h. In outline: as §1
Data set [5] deals with T1, Aryl hydrocarbon receptor. Kind of data set: Downregulation of AhR expression in human MCF7 cells at 1 uM after 6 hrs in presence of proteasome inhibitor MG132 by Western blot method relative to lamin B. Particulars: mcf7, 6 h. Put shortly:
as §1

For data set [6], the target named is T3, Estrogen receptor (Homo sapiens) (UniProt P03372).
T3 sequence (whole entry): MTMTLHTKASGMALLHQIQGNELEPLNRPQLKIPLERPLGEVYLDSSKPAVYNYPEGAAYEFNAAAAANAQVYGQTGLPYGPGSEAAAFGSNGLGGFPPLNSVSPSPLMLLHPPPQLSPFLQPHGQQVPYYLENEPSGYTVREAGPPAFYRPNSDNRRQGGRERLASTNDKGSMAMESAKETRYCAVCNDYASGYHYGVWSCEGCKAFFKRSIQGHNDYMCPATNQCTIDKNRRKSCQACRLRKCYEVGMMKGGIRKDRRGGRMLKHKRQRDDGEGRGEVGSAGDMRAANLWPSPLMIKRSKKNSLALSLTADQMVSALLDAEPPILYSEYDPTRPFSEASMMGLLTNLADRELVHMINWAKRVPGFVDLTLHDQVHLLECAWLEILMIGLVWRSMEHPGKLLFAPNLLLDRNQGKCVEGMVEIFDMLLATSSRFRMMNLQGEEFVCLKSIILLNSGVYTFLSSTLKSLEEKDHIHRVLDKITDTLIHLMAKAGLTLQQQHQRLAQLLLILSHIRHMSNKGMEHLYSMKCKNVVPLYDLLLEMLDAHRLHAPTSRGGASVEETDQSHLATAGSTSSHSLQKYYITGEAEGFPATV
Kind of data set: Downregulation of ERalpha expression in human MCF7 cells at 3 uM after 6 hrs by Western blot method relative to lamin B. Put shortly: as §1

In data set [7] the target is T2, Androgen receptor (Homo sapiens). The data set is described as follows: Downregulation of androgen receptor expression in human MCF7 cells at 1 uM after 6 hrs in presence of proteasome inhibitor MG132 by Western blot method relative to lamin B. Put shortly: as §1
Data set [8] has as its target T3, Estrogen receptor (Homo sapiens). The data set is described as follows: Downregulation of ERalpha expression in human MCF7 cells at 10 uM after 6 hrs by Western blot method relative to beta-actin. In outline: as §1

Consider `CCCCCCCCCCNCCOc1ccc(C(CCC)(CCC)c2ccc(O)c(C)c2)cc1C`, for which the Activity in data set [1] is 107%; in data set [2], 77%; in data set [3] it was 94%; in data set [4], 99%; in data set [5] it was 105%; in data set [6], 47 to 59%. In addition, the Activity is 96% in data set [7] and 44% in data set [8].

The record behind these values is ChEMBL document CHEMBL4138058, “Design and synthesis of novel selective estrogen receptor degradation inducers based on the diphenylheptane skeleton” (Medchemcomm, 2017).
